Experiments:
[1] = molecular target: Lactase/phlorizin hydrolase (Rattus norvegicus) (UniProt Q02401); settings: 1000 uM
Canavalia ensiformis = experiment: Inhibition of jack beans alpha-mannosidase assessed as production of p-nitrophenol at 1000 uM by spectrophotometry
Summary of the method: (§1)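 p-Nitrophenyl glycoside matched to each enzyme, 2 mM, with enzyme at that enzyme's optimum pH: Penicillium decumbens α-L-rhamnosidase pH 4.0, bovine liver β-galactosidase pH 6.8, coffee bean α-galactosidase pH 6.5, jack bean α-mannosidase pH 4.5, snail β-mannosidase pH 4.5. Stopped with 400 mM Na2CO3; released p-nitrophenol read at 400 nm.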

[2] = molecular target: T1, Beta-galactosidase (Bos taurus) (UniProt Q58D55); experiment: Inhibition of bovine liver beta-galactosidase assessed as production of p-nitrophenol at 1000 uM by spectrophotometry
T1 sequence (whole entry): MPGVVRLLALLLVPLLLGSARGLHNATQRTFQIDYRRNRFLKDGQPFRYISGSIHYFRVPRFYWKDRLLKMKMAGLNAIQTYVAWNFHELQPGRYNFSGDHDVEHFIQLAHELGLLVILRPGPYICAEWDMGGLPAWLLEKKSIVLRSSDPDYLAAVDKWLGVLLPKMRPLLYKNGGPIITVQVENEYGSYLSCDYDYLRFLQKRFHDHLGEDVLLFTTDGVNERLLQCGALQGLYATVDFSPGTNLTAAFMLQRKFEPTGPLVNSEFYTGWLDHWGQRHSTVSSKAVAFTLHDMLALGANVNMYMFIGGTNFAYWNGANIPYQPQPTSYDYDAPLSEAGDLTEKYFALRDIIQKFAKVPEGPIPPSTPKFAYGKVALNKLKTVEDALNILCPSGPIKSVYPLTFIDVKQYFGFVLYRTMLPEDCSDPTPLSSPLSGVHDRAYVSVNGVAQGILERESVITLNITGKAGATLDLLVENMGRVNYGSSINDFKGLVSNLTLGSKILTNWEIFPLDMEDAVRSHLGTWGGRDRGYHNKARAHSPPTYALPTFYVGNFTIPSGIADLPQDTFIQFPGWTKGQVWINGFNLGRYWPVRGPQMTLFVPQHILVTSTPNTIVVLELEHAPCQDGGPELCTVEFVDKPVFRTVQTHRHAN
Summary of the method: as §1

Coffea = experiment: Inhibition of coffee beans alpha-galactosidase assessed as production of p-nitrophenol at 1000 uM by spectrophotometry
Summary of the method: as §1

[3] = molecular target: T2, Lysosomal acid glucosylceramidase (Homo sapiens) (UniProt P04062); settings: 1000 uM
T2 sequence (whole entry): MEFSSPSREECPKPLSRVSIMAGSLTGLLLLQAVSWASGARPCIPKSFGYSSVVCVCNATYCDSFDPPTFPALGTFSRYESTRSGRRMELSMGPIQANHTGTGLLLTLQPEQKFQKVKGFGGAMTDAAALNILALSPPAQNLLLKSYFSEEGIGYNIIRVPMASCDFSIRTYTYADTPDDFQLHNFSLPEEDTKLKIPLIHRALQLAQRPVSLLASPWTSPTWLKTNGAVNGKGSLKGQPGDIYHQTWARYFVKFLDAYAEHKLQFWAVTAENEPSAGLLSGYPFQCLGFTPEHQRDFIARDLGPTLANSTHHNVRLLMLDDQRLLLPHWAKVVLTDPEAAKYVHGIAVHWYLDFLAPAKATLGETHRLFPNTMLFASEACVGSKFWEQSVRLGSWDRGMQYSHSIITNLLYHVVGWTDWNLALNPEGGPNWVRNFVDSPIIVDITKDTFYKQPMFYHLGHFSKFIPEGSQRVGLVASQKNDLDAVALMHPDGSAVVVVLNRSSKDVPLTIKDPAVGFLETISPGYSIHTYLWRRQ

[4] = molecular target: T3, Tissue alpha-L-fucosidase (Bos taurus) (UniProt Q2KIM0); settings: 1000 uM
T3 sequence (whole entry): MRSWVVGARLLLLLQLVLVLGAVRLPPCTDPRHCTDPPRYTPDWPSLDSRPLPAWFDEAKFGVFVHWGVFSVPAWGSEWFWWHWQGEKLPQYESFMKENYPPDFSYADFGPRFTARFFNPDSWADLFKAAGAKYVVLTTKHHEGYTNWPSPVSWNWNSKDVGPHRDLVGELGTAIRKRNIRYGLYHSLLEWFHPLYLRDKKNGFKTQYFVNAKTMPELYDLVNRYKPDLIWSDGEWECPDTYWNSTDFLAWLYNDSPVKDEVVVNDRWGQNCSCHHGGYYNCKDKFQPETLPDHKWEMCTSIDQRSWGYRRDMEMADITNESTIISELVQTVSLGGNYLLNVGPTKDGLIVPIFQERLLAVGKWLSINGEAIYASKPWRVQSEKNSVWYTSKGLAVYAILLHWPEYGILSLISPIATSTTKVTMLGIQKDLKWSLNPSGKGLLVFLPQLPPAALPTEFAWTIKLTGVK

[5] = molecular target: T4, Glucosylceramidase (Bos taurus) (UniProt Q2KHZ8); experiment: Inhibition of bovine liver beta-glucosidase assessed as production of p-nitrophenol using p-nitrophenyl glycoside as substrate at 1000 uM by spectrophotometry
T4 sequence (whole entry): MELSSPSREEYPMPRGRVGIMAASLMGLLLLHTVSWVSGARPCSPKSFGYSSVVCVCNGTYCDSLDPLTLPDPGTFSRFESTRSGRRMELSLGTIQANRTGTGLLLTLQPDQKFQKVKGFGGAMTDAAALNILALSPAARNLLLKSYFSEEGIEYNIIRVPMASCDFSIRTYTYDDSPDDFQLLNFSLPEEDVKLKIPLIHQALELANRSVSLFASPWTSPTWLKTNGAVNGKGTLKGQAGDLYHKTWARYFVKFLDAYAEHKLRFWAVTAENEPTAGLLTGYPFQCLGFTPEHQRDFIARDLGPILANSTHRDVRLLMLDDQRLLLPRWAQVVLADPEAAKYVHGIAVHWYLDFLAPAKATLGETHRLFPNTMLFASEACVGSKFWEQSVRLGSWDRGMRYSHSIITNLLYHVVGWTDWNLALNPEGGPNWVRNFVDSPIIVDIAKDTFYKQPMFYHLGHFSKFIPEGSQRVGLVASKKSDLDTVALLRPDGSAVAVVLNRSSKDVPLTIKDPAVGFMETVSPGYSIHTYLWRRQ

Prunus dulcis = settings: 1000 uM
[6] = Inhibition of rat intestinal maltase assessed as production of D-glucose using maltose as substrate after 10 to 30 mins by spectrophotometry
Summary of the method: (§2)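 Enzymes were rice α-glucosidase at pH 5.0 and rat small-intestine brush border membranes (Kessler method) at pH 5.8. Each reaction contained 25 mM maltose and enzyme and was incubated 10–30 min at 37 °C. Reactions were stopped by heating at 100 °C for 3 min, then centrifuged. Released D-glucose was measured with a glucose test reagent by absorbance at 505 nm.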

Penicillium decumbens = experiment: Inhibition of Penicillium decumbens alpha-L-rhamnosidase assessed as production of p-nitrophenol at 1000 uM by spectrophotometry
Summary of the method: as §1

Helix pomatia = experiment: Inhibition of snail beta-mannosidase assessed as production of p-nitrophenol at 1000 uM by spectrophotometry
Summary of the method: as §1

[7] = molecular target: Sucrase-isomaltase, intestinal (Rattus norvegicus) (UniProt P23739); settings: 1000 uM
Rattus norvegicus [8] = species: Rattus norvegicus; experiment: Inhibition of rat intestinal cellobiase assessed as production of p-nitrophenol at 1000 uM by spectrophotometry
[9] = molecular target: Sucrase-isomaltase, intestinal (Rattus norvegicus) (UniProt P23739); settings: 1000 uM; remark: listed apart in the source
[10] = Inhibition of rice alpha-glucosidase assessed as production of D-glucose using maltose as substrate after 10 to 30 mins by spectrophotometry; set-up: species or system Oryza sativa
Summary of the method: as §2

Rattus norvegicus [11] = species: Rattus norvegicus; settings: 1000 uM
[12] = Inhibition of rat intestinal cellobiase assessed as production of p-nitrophenol by spectrophotometry
[13] = molecular target: Lactase/phlorizin hydrolase (Rattus norvegicus, UniProt Q02401); experiment: Inhibition of rat intestinal lactase assessed as production of p-nitrophenol by spectrophotometry
Oryza sativa = settings: 1000 uM
Beta-galactosidase = molecular target: T5, Beta-galactosidase (Bos taurus, UniProt Q58D55); experiment: Inhibition of bovine liver beta-galactosidase assessed as production of p-nitrophenol by spectrophotometry
T5 sequence (Q58D55 whole entry): T1 sequence (whole entry)

[14] = Inhibition of almond beta-glucosidase assessed as production of p-nitrophenol using p-nitrophenyl glycoside as substrate by spectrophotometry
[15] = molecular target: Sucrase-isomaltase, intestinal (Rattus norvegicus, UniProt P23739); experiment: Inhibition of rat intestinal sucrase assessed as release of D-glucose at by spectrophotometry
Chain of Sucrase-isomaltase, intestinal (P23739 1-1013 limits assumed): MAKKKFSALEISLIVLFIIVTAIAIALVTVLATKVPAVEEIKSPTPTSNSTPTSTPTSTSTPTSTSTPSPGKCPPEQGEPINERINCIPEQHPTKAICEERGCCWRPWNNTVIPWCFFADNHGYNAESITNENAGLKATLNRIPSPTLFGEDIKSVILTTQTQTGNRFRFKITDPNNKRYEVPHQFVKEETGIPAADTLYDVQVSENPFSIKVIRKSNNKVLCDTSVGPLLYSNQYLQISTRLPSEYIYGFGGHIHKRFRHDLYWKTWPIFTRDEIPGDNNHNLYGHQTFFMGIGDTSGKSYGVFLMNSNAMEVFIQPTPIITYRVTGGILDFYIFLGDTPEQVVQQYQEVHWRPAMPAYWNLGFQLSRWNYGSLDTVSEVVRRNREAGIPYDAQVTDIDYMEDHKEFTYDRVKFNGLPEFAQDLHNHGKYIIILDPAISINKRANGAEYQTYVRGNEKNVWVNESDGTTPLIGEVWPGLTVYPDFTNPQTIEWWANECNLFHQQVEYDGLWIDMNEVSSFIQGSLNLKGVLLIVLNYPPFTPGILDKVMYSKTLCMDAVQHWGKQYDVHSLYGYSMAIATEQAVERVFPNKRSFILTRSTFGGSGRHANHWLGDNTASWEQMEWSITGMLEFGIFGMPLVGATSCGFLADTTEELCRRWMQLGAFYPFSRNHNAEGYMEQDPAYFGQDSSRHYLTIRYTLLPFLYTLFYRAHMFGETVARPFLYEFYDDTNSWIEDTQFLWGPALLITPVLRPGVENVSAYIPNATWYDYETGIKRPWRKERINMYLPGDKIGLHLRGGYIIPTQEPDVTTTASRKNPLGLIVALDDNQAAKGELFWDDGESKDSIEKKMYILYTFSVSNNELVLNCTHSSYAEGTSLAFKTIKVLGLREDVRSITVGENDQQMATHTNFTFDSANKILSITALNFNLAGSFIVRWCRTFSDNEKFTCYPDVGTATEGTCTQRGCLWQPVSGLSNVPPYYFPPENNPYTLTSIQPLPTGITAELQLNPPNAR
Chain of Sucrase-isomaltase, intestinal (P23739 1014-1841 limits assumed): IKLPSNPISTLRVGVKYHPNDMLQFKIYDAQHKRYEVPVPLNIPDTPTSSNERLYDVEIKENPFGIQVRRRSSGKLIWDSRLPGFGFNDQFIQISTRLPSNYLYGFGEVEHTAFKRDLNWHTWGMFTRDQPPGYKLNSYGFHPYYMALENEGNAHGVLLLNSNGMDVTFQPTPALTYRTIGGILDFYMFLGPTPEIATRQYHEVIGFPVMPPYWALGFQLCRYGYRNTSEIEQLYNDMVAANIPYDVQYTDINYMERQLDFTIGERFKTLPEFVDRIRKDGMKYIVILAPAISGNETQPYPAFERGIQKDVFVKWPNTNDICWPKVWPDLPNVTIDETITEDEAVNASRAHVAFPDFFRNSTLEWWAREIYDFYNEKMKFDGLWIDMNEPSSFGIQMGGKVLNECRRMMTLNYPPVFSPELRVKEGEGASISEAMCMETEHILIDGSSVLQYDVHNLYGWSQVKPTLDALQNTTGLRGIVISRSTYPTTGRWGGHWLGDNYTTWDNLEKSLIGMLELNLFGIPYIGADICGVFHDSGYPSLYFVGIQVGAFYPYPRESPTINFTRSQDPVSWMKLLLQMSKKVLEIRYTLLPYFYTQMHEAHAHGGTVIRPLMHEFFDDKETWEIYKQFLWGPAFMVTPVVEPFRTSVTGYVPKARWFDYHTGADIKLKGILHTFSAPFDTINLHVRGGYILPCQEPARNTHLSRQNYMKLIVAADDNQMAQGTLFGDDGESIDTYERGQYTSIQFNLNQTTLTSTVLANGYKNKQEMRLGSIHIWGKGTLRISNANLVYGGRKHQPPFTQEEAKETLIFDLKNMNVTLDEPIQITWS

Chain of Lactase/phlorizin hydrolase (Rattus norvegicus) (Q02401 868-1928 limits assumed): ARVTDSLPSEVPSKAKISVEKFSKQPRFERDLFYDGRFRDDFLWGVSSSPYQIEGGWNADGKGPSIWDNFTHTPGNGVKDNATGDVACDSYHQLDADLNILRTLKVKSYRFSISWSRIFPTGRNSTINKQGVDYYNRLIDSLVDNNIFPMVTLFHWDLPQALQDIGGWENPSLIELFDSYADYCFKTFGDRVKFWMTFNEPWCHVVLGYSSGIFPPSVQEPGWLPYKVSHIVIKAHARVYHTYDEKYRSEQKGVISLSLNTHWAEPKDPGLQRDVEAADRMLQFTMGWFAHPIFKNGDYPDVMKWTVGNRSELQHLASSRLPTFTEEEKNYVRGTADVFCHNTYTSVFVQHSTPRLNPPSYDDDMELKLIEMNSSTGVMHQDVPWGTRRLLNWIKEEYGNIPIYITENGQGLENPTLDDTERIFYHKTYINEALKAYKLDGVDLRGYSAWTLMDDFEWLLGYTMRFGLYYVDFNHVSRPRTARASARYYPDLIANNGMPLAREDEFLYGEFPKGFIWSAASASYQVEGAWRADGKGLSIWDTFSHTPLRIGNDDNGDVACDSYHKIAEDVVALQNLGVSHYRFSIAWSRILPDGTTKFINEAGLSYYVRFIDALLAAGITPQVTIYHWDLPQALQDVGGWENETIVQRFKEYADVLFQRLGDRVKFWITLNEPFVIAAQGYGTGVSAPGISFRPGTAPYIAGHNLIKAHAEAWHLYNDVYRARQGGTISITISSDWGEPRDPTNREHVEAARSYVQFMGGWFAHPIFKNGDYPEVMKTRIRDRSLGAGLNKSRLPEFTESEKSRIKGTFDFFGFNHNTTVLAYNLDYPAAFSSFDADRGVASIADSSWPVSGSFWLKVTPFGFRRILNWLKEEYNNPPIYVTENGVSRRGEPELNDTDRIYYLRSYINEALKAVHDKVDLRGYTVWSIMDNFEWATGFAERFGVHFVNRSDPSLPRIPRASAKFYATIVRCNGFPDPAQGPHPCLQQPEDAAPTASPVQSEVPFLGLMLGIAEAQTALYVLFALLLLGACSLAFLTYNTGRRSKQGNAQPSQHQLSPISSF
Chain of Lactase/phlorizin hydrolase (Q02401 868-1928 limits assumed): as above
Chain of Sucrase-isomaltase, intestinal (Rattus norvegicus) (P23739 1-1013 limits assumed): as the sequence (P23739 1-1013 limits assumed) above
Chain of Sucrase-isomaltase, intestinal (Rattus norvegicus) (P23739 1014-1841 limits assumed): as the sequence (P23739 1014-1841 limits assumed) above

Row | SMILES | inhibition [1] [%] | inhibition (Canavalia ensiformis) [%] | inhibition [2] [%] | inhibition (Coffea) [%] | inhibition [3] [%] | inhibition [4] [%] | inhibition [5] [%] | inhibition (Prunus dulcis) [%] | inhibition (Penicillium decumbens) [%] | inhibition (Helix pomatia) [%] | inhibition [7] [%] | inhibition (Rattus norvegicus [8]) [%] | inhibition [9] [%] | inhibition (Rattus norvegicus [11]) [%] | IC50 [13] [µM] | inhibition (Oryza sativa) [%] | IC50 [14] [µM] | other results
1 | OC[C@@H]1NCC[C@@H](O)[C@@H]1O | < 50 | < 50 | < 50 | < 50 | < 50 | < 50 | < 50 | < 50 | < 50 | < 50 | < 50 | < 50 | < 50 | – | – | – | – | IC50 [6]: 668 µM; IC50 [10]: 980 µM
2 | OC[C@H]1CNC[C@H](O)[C@H]1O | – | < 50 | < 50 | < 50 | < 50 | < 50 | < 50 | < 50 | < 50 | < 50 | < 50 | – | < 50 | < 50 | 211 | < 50 | – | IC50 [12]: 912 µM
3 | OC[C@@H]1CNC[C@H](O)[C@H]1O | – | < 50 | – | < 50 | – | < 50 | – | – | < 50 | < 50 | – | – | – | < 50 | 20 | < 50 | 236 | IC50 (Beta-galactosidase): 821 µM; IC50 [15]: 34 µM
4 | OC[C@H]1NCC[C@H](O)[C@H]1O | < 50 | < 50 | < 50 | < 50 | < 50 | < 50 | < 50 | < 50 | < 50 | < 50 | – | < 50 | – | < 50 | – | < 50 | – | –
5 | OC[C@@H]1CNC[C@@H](O)[C@H]1O | – | < 50 | < 50 | < 50 | < 50 | < 50 | < 50 | < 50 | < 50 | < 50 | < 50 | < 50 | < 50 | < 50 | 469 | < 50 | – | –
6 | OC[C@H]1CNC[C@H](O)[C@@H]1O | – | < 50 | < 50 | < 50 | – | < 50 | < 50 | – | < 50 | < 50 | < 50 | – | < 50 | < 50 | 52 | < 50 | 443 | IC50 [12]: 334 µM
7 | OC[C@@H]1CNC[C@@H](O)[C@@H]1O | – | < 50 | – | < 50 | < 50 | < 50 | – | < 50 | < 50 | < 50 | < 50 | < 50 | < 50 | < 50 | 646 | < 50 | – | IC50 (Beta-galactosidase): 389 µM
8 | OC[C@@H]1NCC[C@H](O)[C@@H]1O | < 50 | < 50 | < 50 | < 50 | < 50 | < 50 | < 50 | < 50 | < 50 | < 50 | < 50 | < 50 | < 50 | < 50 | – | < 50 | – | –
9 | OC[C@H]1NCC[C@H](O)[C@@H]1O | – | < 50 | – | < 50 | < 50 | < 50 | – | – | < 50 | < 50 | < 50 | – | < 50 | < 50 | 4.3 | – | 120 | IC50 [12]: 39 µM; IC50 [10]: 120 µM
10 | OC[C@@H]1NCC[C@H](O)[C@H]1O | < 50 | < 50 | < 50 | < 50 | < 50 | < 50 | < 50 | < 50 | < 50 | < 50 | < 50 | < 50 | < 50 | < 50 | – | < 50 | – | –
11 | OC[C@@H]1NC[C@@H](O)[C@H](O)[C@H]1O | – | < 50 | – | < 50 | – | – | < 50 | – | < 50 | < 50 | – | < 50 | – | – | – | – | 980 | IC50 [6]: 28 µM; IC50 [10]: 4.3 µM
